Published values from different studies.
Each line is one published result; the experiments were not run side by side.
FLT3: Receptor-type tyrosine-protein kinase FLT3 (FLT3, Homo sapiens, UniProt P36888)
Tmem97: Sigma intracellular receptor 2 (Tmem97, Rattus norvegicus, UniProt Q5U3Y7)
MTNR1A: Melatonin receptor type 1A (MTNR1A, Homo sapiens, UniProt P48039)
CYP51: Sterol 14-alpha demethylase (CYP51, Trypanosoma cruzi, UniProt Q7Z1V1)
HTR2C: 5-hydroxytryptamine receptor 2C (HTR2C, Homo sapiens, UniProt P28335)
F2 trypsin-like site: Prothrombin, trypsin-like site (F2, Bos taurus, UniProt P00735)

Structure (SMILES) | target | assay | setting | endpoint | result
CC(C)Nc1ccnc(Nc2ccc(-c3ccccc3)cc2)n1 | FLT3 | enzyme activity, inhibitor | – | IC50 | 15 µM
CCCCN1CCN(C2CCCCC2)CC1 | Tmem97 | ligand displacement, radioligand | cell membranes | Ki | 0.0652 µM
COCC(C)Nc1ccnc(Nc2cccc(-c3cccnc3)c2)n1 (stereo not shown) | FLT3 | enzyme activity, inhibitor | – | IC50 | < 0.006 µM
Nc1nc(NCc2ccc(Oc3ccccc3)cc2)nc(-c2c(F)cccc2CO)n1 | MTNR1A | cell-free assay, radioligand | – | Ki | 5.9 µM
c1cc(Nc2nccc(NC3CCCCC3)n2)cc(C2CC2)c1 | FLT3 | enzyme activity, inhibitor | – | IC50 | 2.59 µM
COc1ccc2c(c1)N(Cc1cccc3[nH]ccc13)CCO2 | MTNR1A | cAMP, agonist, luciferase | – | EC50 | 0.0208 µM
O=C(NCCCn1ccnc1)O[C@@H](Cn1ccnc1)c1ccc(F)cc1 | CYP51 | binding | – | Kd | 0.087 µM
O=C(NCCN1CCCCC1)c1cc(Br)ccc1OCCF | Tmem97 | ligand displacement, radioligand | cell membranes | Ki | 0.0102 µM
O=C(Nc1ccc(Sc2ccc([N+](=O)[O-])cc2)cc1)O[C@H](Cn1ccnc1)c1ccc(Cl)cc1 | CYP51 | binding | – | Kd | 0.162 µM
COc1cccc2c1CCN(C(=O)c1cncn1C)C2 | MTNR1A | cAMP, agonist, luciferase | – | EC50 | 0.0227 µM
COc1ccc2ccn(CCCCN3CCc4cc(OC)c(OC)cc4C3)c2c1 | Tmem97 | ligand displacement, radioligand | cell membranes | Ki | 0.00868 µM
CCc1nc2cc(OCCCCN3CCC(c4cccc(Cl)c4Cl)CC3)ccc2s1 | HTR2C | cell-free assay, radioligand | – | Ki | 0.21 µM
CN(Cc1ccsc1)c1ccnc(Cl)c1 | MTNR1A | cAMP, agonist, luciferase | – | EC50 | 2.66 µM
CC(C)Nc1ccnc(Nc2ccc(C(N)=O)cc2)n1 | FLT3 | enzyme activity, inhibitor | – | IC50 | 0.213 µM
COc1ccc2ncn(CCNC(C)=O)c2c1 | MTNR1A | β-arrestin recruitment, agonist | – | EC50 | 0.871 µM
c1ccc(N2CCCC(Nc3nccc(NC4CCCCC4)n3)C2)cc1 (stereo not shown) | FLT3 | enzyme activity, inhibitor | – | IC50 | 3.26 µM
COC(=O)c1cc(CSc2nnc(C3CC3)[nH]2)cs1 | MTNR1A | cAMP, agonist, luciferase | – | EC50 | 0.00757 µM
COc1ccc2c(c1)C(CNC(N)=O)Cc1ccccc1C2 (stereo not shown) | MTNR1A | GTPγS binding, agonist, radiometric | cell membranes | EC50 | 0.0282 µM
O=C(O)CNC(=O)C(=O)O | Glutamate dehydrogenase 1, mitochondrial (GLUD1, Bos taurus, UniProt P00366) | binding, NMR | – | Kd | 10000 µM
CCOc1ccc(CNc2cccnc2)cc1 | MTNR1A | cAMP, agonist, luciferase | – | EC50 | 0.0635 µM
CC(C)(C)[C@H](NC(=O)[C@H](CCONC(=N)N)NC(=O)Cc1ccc(CN)cc1)C(=O)N[C@@H](CCCCN)C(=O)NCc1ccc(C(=N)N)cc1 | F2 trypsin-like site | enzyme activity, inhibitor | pH 8 | Ki | 10 µM
COC(=O)c1sc(N(C)Cc2ccc(OC)c(O)c2)nc1Cl | MTNR1A | cAMP, agonist, luciferase | – | EC50 | 0.0145 µM

Structure (SMILES) | target | assay | setting | endpoint | result
Cc1cc(Nc2cc3ncccc3c(N[C@@H]3C[C@H]4CC[C@@H](C3)N4CCC#N)n2)n[nH]1 | Ephrin type-B receptor 6 (EPHB6, Homo sapiens, UniProt O15197) | binding, competition with immobilised ligand | – | Kd | 2 µM
Cc1ccc(C(=O)Nc2ccc(Oc3cc4cnn(C)c4cc3-c3cn[nH]c3)c(F)c2)c(=O)n1-c1ccc(F)cc1 | Tyrosine-protein kinase receptor Tie-1 (TIE1, Homo sapiens, UniProt P35590) | binding, competition with immobilised ligand | – | Kd | 0.0009 µM
CC(C)(C)[C@H](NC(=O)[C@H](CCCNC(=N)N)NC(=O)Cc1ccc(CNC(=N)N)cc1)C(=O)N[C@@H](CCONC(=N)N)C(=O)NCc1ccc(C(=N)N)cc1 | F2 trypsin-like site | enzyme activity, inhibitor | pH 8 | Ki | 9.6 µM
c1cncc(-c2cccc(Nc3nccc(NC4CCNCC4)n3)c2)c1 | FLT3 | enzyme activity, inhibitor | – | IC50 | 0.008 µM
COc1ccc2[nH]cc(CCNC(C)=O)c2c1I | MTNR1A | GTPγS binding, agonist, radiometric | cell membranes | EC50 | 0.112 µM
Cn1cc(C[C@@H](N)C(=O)O)c2ccccc21 | Dihydrofolate reductase (DHFR, Homo sapiens, UniProt P00374) | enzyme activity, inhibitor | pH 7 | Ki | 810 µM
O=C(O[C@H](Cn1ccnc1)c1ccccc1)c1ccc(-c2ccccc2)cc1 | CYP51 | binding | – | Kd | 0.046 µM
CCC(=O)NC1Cc2ccccc2C(c2ccccc2)C1 (stereo not shown) | MTNR1A | cAMP, agonist, TR-FRET | – | EC50 | 0.282 µM
COC(=O)c1cccc(-c2cccc(Nc3nccc(NC4CCCCC4)n3)c2)c1 | FLT3 | enzyme activity, inhibitor | – | IC50 | 13.3 µM
COc1cccc2c1CCN(C(=O)c1cc(=O)n(C)cc1Br)C2 | MTNR1A | cAMP, agonist, luciferase | – | EC50 | 0.0963 µM
Cc1cc2nc3c(=O)[nH]c(=O)nc-3n(C[C@H](O)[C@H](O)[C@H](O)COP(=O)(O)OP(=O)(O)OC[C@H]3O[C@@H](n4cnc5c(N)ncnc54)[C@H](O)[C@@H]3O)c2cc1C | DNA topoisomerase 2-alpha (TOP2A, Homo sapiens, UniProt P11388) | binding | lysate | Kd | 0.141 µM
COc1cc2c(CCNC(C)=O)c[nH]c2cc1I | MTNR1A | β-arrestin recruitment, agonist | – | EC50 | 0.00525 µM
CC(C)(C)[C@H](NC(=O)[C@H](CCONC(=N)N)NC(=O)Cc1ccc(CN)cc1)C(=O)N[C@@H](CCONC(=N)N)C(=O)NCc1ccc(C(=N)N)cc1 | F2 trypsin-like site | enzyme activity, inhibitor | pH 8 | Ki | 25 µM
COc1ccc2c(Oc3ccc4c(C(=O)Nc5ccccc5N)cccc4c3)ccnc2c1 | Mitogen-activated protein kinase 11 (MAPK11, Homo sapiens, UniProt Q15759) | enzyme activity, inhibitor | – | IC50 | > 0.5 µM
Cc1cnc(-c2ccc(-c3ccc(NC(=O)Nc4c(F)cc(F)cc4F)cc3F)c3c2C(=O)NC3)[nH]1 | Aurora kinase C (AURKC, Homo sapiens, UniProt Q9UQB9) | binding, competition with immobilised ligand | – | Kd | 0.0011 µM
COC(=O)[C@H](C)Nc1ccnc(Nc2cccc(-c3cccnc3)c2)n1 | FLT3 | enzyme activity, inhibitor | – | IC50 | > 22 µM
CC(C)c1ccc(NC(=O)O[C@H](Cn2ccnc2)c2ccc(F)cc2)cc1 | CYP51 | binding | – | Kd | 0.032 µM
O=C(NCCc1cccc2ccccc12)C1CCC1 | MTNR1A | β-arrestin recruitment, agonist | – | EC50 | 0.288 µM
OC[C@@]12C[C@@H]1[C@@H](n1cnc3c(N[C@H](C4CCC4)C4CC4)nc(I)nc31)[C@H](O)[C@@H]2O | HTR2C | calcium signal, antagonist | – | Kb | 0.288 µM
COc1ccc(CNc2cccnc2)cc1Br | MTNR1A | cAMP, agonist, luciferase | – | EC50 | 0.049 µM
CCc1ccc2scc(CCNC(C)=O)c2c1 | MTNR1A | cAMP, agonist, TR-FRET | – | EC50 | 0.0398 µM
